From ChEMBL document CHEMBL3425424, “Anti-inflammatory coumarin and benzocoumarin derivatives from Murraya alata” (J Nat Prod, 2015)

How the values were obtained:
RAW264.7 [1] = experiment: Antiinflammatory activity against mouse RAW264.7 cells assessed as reduction of LPS-induced NO production after 24 hrs; assay type: functional, cell-based; conditions: RAW264.7, 24 h
Summary of the method: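 RAW 264.7 murine macrophages were grown in DMEM with 10% FBS, penicillin and streptomycin at 37 °C under 5% CO2. Cells were seeded at 1 × 10^5 per well and given 1.0 μg/mL LPS (E. coli 0111:B4) with or without compound for 24 h at 37 °C. Supernatant NO was read by Griess reagent (10 min, room temperature, dark) at OD 540 nm against a sodium nitrite standard curve. Indomethacin was the positive control; three parallel runs, mean ± SD.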

RAW264.7 [2] = experiment: Cytotoxicity against mouse RAW264.7 cells assessed as cell survival at 80 uM after 24 hrs by MTT assay; assay type: cell-based; conditions: raw264.7, 24 h
Summary of the method: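 Viability of RAW 264.7 murine macrophages was read by MTT assay. Cells were kept in DMEM with 10% FBS, 100 U/mL penicillin and 100 μg/mL streptomycin, humidified, 37 °C, 5% CO2.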

Row | SMILES | IC50 (RAW264.7 [1]) | Activity (RAW264.7 [2])
1 | C=C(C)[C@@H](O)Cc1c(OC)cc(OC)c2ccc(=O)oc12 | 12.4 µM | Non-toxic
2 | COc1ccc2ccc(=O)oc2c1C(=O)C(=O)C(C)C | – | Non-toxic
3 | C=C(C)/C=C/c1c(OC)cc(OC)c2ccc(=O)oc12 | 12.4 µM | Non-toxic
4 | C=C(C)[C@H](Cc1c(OC)ccc2ccc(=O)oc12)OO | 12.4 µM | Non-toxic
5 | C=C(C)/C=C\c1c(OC)cc(OC)c2ccc(=O)oc12 | 14.5 µM | Non-toxic
6 | COc1ccc2ccc(=O)oc2c1CC=C(C)C [OSTHOLE] | 12.4 µM | Non-toxic
7 | COc1c(OC)c(CC=C(C)C)c2oc(=O)ccc2c1OC | 12.4 µM | Non-toxic
8 | C=C(C)C(O)C(OCC)c1c(OC)ccc2ccc(=O)oc12 (centres undefined) | 43.3 µM | Non-toxic
9 | COc1ccc2ccc(=O)oc2c1 [HERNIARIN] | 12.4 µM | Non-toxic
10 | COc1c(OC)c(CC(O)C(C)(C)O)c2oc(=O)ccc2c1OC (centres undefined) | 12.4 µM | Non-toxic
11 | C=C(C)[C@H](O)[C@H](O)c1c(OC)ccc2ccc(=O)oc12 (relative stereo) | 12.4 µM | Non-toxic
12 | COc1cc(OC)c2ccc(=O)oc2c1CC(C)(C)C=O | 12.4 µM | Non-toxic
13 | COc1cc2cc(C)ccc2c2oc(=O)ccc12 | 12.4 µM | Non-toxic
14 | CC(C)=CCc1cc2ccc(=O)oc2c2c1OC(C)(C)C=C2 | 12.4 µM | Non-toxic
15 | COc1cc(OC)c2ccc(=O)oc2c1CC(=O)C(C)C | 20.6 µM | Non-toxic
16 | COc1cc(OC)c2ccc(=O)oc2c1CC(C)(C)C(=O)O | 12.4 µM | Non-toxic
17 | COc1cc(OC)c2ccc(=O)oc2c1CC=O | 13.8 µM | Non-toxic

Row | SMILES | IC50 (RAW264.7 [1]) | Activity (RAW264.7 [2])
18 | COc1cc(OC)c2ccc(=O)oc2c1C[C@@H](O)C(C)(C)O | 12.4 µM | Non-toxic
19 | COc1ccc2c(c1)c(CC(=O)O)c(C)n2C(=O)c1ccc(Cl)cc1 [INDOMETHACIN] | 6.3 µM | –
20 | CCOC(C)(C)C(O)Cc1c(OC)cc(OC)c2ccc(=O)oc12 (centres undefined) | 31.9 µM | Non-toxic
21 | COc1cc(OC)c2ccc(=O)oc2c1C/C=C(\C)C=O | 28.3 µM | Non-toxic
22 | CCOC(C)(C)[C@@H](O)Cc1c(OC)c(OC)c(OC)c2ccc(=O)oc12 | 34.2 µM | Non-toxic
23 | C=C(C)[C@H](O)[C@H](OCC)c1c(OC)ccc2ccc(=O)oc12 | 12.4 µM | Non-toxic
24 | COc1cc2c(c3oc(=O)ccc13)C=CC(C)(C)O2 | 12.4 µM | Non-toxic
25 | COc1ccc2ccc(=O)oc2c1C(C=O)=C(C)C [MURRALONGIN] | 12.4 µM | Non-toxic
26 | COc1cc(OC)c2ccc(=O)oc2c1/C=C/C(C)C | 20.5 µM | Non-toxic
27 | COc1c(OC)c(/C=C/C(C)(C)O)c2oc(=O)ccc2c1OC | 12.4 µM | Non-toxic
28 | COc1cc(OC)c2ccc(=O)oc2c1CC=C(C)C | 33.1 µM | Non-toxic
29 | COc1cc(OC)c2ccc(=O)oc2c1/C=C/C(C)=O | 6 µM | Non-toxic
30 | C=C(C)Cc1c(OC)cc(OC)c2ccc(=O)oc12 | 12.4 µM | Non-toxic
31 | COc1ccc2ccc(=O)oc2c1C(O)C(=O)C(C)C (centres undefined) | 12.4 µM | Non-toxic
32 | COc1cc2cc(COC(=O)CC(C)C)ccc2c2oc(=O)ccc12 | 9.1 µM | Non-toxic
33 | COc1cc(OC)c2ccc(=O)oc2c1C(=O)C(=O)C(C)C | 12.4 µM | Non-toxic
